Experimental data from PubChem BioAssay AID504414 (Broad Institute, 2011).
About 55 (0.02%) of roughly 330,000 compounds were called active.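 How the source made its calls: active means highest replicate inhibition of at least 40%; inactive means the rest.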 What follows is part of a selection rich in actives, with near analogues and random picks from the rest.

Molecular target: Golgi-associated PDZ and coiled-coil motif-containing protein (Homo sapiens) (UniProt Q9HD26)
Assay: disruption of CAL PDZ-reporter peptide interaction – biochemical, fluorescence polarization, Cer-tagged CAL PDZ, HTS, primary screen (AID 504414);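 further: plate controls were DMSO neutral control wells for no effect and unlabeled competitor peptide control wells for full effect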
Conditions: purified CAL PDZ, TMR-peptide fluorescence polarization, 1 h; at 20 µM; hits give high values
Method in brief: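 Test system: purified CerCALP PDZ construct; Compound dosing: one concentration, 20 µM compound; Also added: TMR-labelled reporter peptide T*-PRC34 bound in PDZ groove; Read-out: inhibition from polarization loss; Controls: unlabelled peptide and DMSO controls; Signal: FP readout, S and P plane fluorescence; Incubation: 1 h at RT.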

| SMILES | inhibition |
| --- | --- |
| COc1ccccc1N(CC(=O)Nc1c(C)n(C)n(-c2ccccc2)c1=O)S(=O)(=O)c1ccccc1 | 0.495% (inactive) |
| Cc1ccnc(NC(=O)C2CCN(S(=O)(=O)c3c(C)c(C)cc(C)c3C)CC2)c1 | -2.34% (inactive) |
| CCOC(=O)C1Sc2[nH]c(=O)sc2C(c2ccc(Cl)cc2)C1C(=O)OCC (stereo unspecified) | 0.946% (inactive) |
| CCN(CC)S(=O)(=O)c1cccc(-c2n[nH]c(=S)n2/N=C/c2ccc(C(=O)OC)cc2)c1 | -1.46% (inactive) |
| Cc1cccc(NC(=O)c2ccc(OCC(=O)NCc3ccccc3)cc2)c1C | 0.0994% (inactive) |
| COC(=O)c1sc(N2CCN(Cc3ccccc3)CC2)nc1N | -1.78% (inactive) |
| Cc1cc(-n2cnc(-c3cn(C)nc3C)n2)no1 | -0.598% (inactive) |
| COc1ccccc1C(=O)Nc1ccc(OCC(=O)N2CCCCC2)cc1 | -1.71% (inactive) |
| COc1cc(-c2nc(S(=O)(=O)c3ccc(Cl)cc3)c(N(C)C)o2)cc(OC)c1OC | -0.274% (inactive) |
| CC(=O)C1=C(C)NC2=C(C(=O)CC(C)(C)C2)C1C (stereo unspecified) | -0.554% (inactive) |
| CCOc1cc(CNCCN(C)C)c(Cl)cc1OCC(=O)NCCc1ccccc1 | -2.91% (inactive) |
| Cc1cccc(OCCNC(=S)NC(=O)c2cccnc2)c1 | -1.24% (inactive) |
| O=c1[nH]oc(O)c1-c1ncc(C(F)(F)F)cc1Cl | -0.466% (inactive) |
| CCCCCCCCNS(=O)(=O)CCNC1CCCCC1 | -1.06% (inactive) |
| O=C1NC(c2ccccc2)CCC1(Cl)Cl (stereo unspecified) | -0.102% (inactive) |
| C[C@@H]1C(c2ccc(F)cc2)=NN(c2ccc(Br)cc2)[C@H]1C(=O)N1CCOC1=O | -0.314% (inactive) |
| Cc1csc(SCC(=O)N(c2ccccc2)C(C)C)n1 | -2.45% (inactive) |
| CC1C(=O)NC(=O)C1c1ccccc1 (stereo unspecified) | -1.12% (inactive) |
| O=C(O)CCC(=O)Nc1ccc(OCC2CCCO2)cc1 (stereo unspecified) | -0.764% (inactive) |
| O=C(/C=C/Nc1ccc(S(=O)(=O)Nc2cnc3ccccc3n2)cc1)c1cccnc1 | -1.99% (inactive) |
| CCc1ccc(C(=O)C(C)OC(=O)CN2C(=O)NC3(CCCC3)C2=O)cc1 (stereo unspecified) | -0.0354% (inactive) |
| C=C(C)CNC(=O)c1ccc(OC2CCN(C(=O)COC)CC2)cc1 | -0.166% (inactive) |
| CCCCC(CC)CNCc1cccn1CCN1CCOCC1 (stereo unspecified) | 0.235% (inactive) |
| Cc1cccc(NC(=O)CSc2nnc(CCNC(=O)OC(C)(C)C)o2)c1C | 0.572% (inactive) |

| SMILES | inhibition |
| --- | --- |
| COc1cc(C2C3C(=O)N(c4ccccc4)C(=O)C3ON2c2ccccc2)ccc1O (stereo unspecified) | -0.569% (inactive) |
| O=C(O)c1ccc(-n2nc(-c3ccccc3)c3ccccc3c2=O)cc1 | -0.73% (inactive) |
| Cc1c(C(=O)N2CCCC2)c(S(=O)(=O)NCC(C)c2ccccc2)c(C)n1C (stereo unspecified) | -2.4% (inactive) |
| COc1ccc(Cl)cc1S(=O)(=O)N1CCC(O)(c2ccc(Cl)cc2)CC1 | 0.846% (inactive) |
| CC(=O)c1c(C)[nH]c(C(=O)Nc2cc(S(=O)(=O)N(C)C)ccc2C)c1C | -0.89% (inactive) |
| O=c1c2ccccc2cnn1Cc1n[nH]c(=S)n1-c1ccccc1F | 0.871% (inactive) |
| CC1CCCCC1NC(=O)CCS(=O)(=O)c1ccc2c(c1)NC(=O)CO2 (stereo unspecified) | -0.536% (inactive) |
| CCOc1ccccc1-n1c(SCC(=O)N2CCCC2)nnc1-c1ccoc1C | -1.83% (inactive) |
| Cc1ccccc1CNC(=O)CCC(=O)N1Cc2ccccc2Oc2ncccc21 | -3.11% (inactive) |
| CC(C)(C)C(=O)N(Cc1ccccc1)c1ccccn1 | 0.0459% (inactive) |
| CC(CN1CCCCC1)c1ccccc1 (stereo unspecified) | -0.367% (inactive) |
| Cc1ccc(N(CC(=O)NC2CCCCC2)C(=O)CCCC(=O)Nc2ccccn2)c(C)c1 | 0.671% (inactive) |
| O=C(NCc1ccc2c(c1)OCO2)c1cc([N+](=O)[O-])ccc1N1CCOCC1 | -1.53% (inactive) |
| Cc1ccc(C(=O)O)c(NC=O)c1OCc1ccccc1 | -0.888% (inactive) |
| COc1ccccc1NC(=S)N1CCN(C(c2ccccc2)c2ccccc2)CC1 | 0.312% (inactive) |
| COc1ccc(CNC(=O)CSc2n[nH]c(N)n2)cc1OC | -2.17% (inactive) |
| C=CCOC(=O)N1CCC2CC1c1cc(-c3ccc(OC)cc3)ccc12 (stereo unspecified) | -0.353% (inactive) |
| CN(CCO)S(=O)(=O)c1ccc2c(c1)C(=O)c1cc(S(=O)(=O)N(C)CCO)ccc1-2 | -0.349% (inactive) |
| COc1ccc(-c2c(C)nn3c(N4CCC(C(=O)N5CCCCC5)CC4)cc(C)nc23)cc1OC | 0.851% (inactive) |
| COc1ccccc1C(=O)NCCC(=O)NC1=NCCS1 | 0.112% (inactive) |
| COc1ccccc1C(=O)COC(=O)CNS(=O)(=O)c1ccc(NC(C)=O)cc1 | -3.17% (inactive) |
| Cc1ccc(C)c(C(=O)COC(=O)Cn2[nH]c(=O)c3ccccc3c2=O)c1 | -1.04% (inactive) |
| CC(C)NC(=O)Nc1cccc2c1O[C@H](CN(C)S(=O)(=O)c1cccs1)[C@@H](C)CN([C@H](C)CO)C2=O | -1.8% (inactive) |
| Cc1ccc2cc(C)c(N3CCC(C)CC3)nc2c1 | 1.11% (inactive) |

| SMILES | inhibition |
| --- | --- |
| CCOc1ncccc1C(=O)N(CC)CC(=O)Nc1ccc(NC(C)=O)cc1 | -1.13% (inactive) |
| CCCCCCCCCCOC(=O)C[N+](C)(C)CC1CCCCC1O (stereo unspecified) | -1.83% (inactive) |
| O=C(Cc1ccc(NC(=O)C2CCCN(C(=O)CCc3ccccc3)C2)cc1)Nc1ccc(C(=O)N2CCOCC2)cc1 (stereo unspecified) | -1.16% (inactive) |
| NS(=O)(=O)c1ccc(CCNC(=O)c2ccc(Cl)c(S(=O)(=O)N3CCCCCC3)c2)cc1 | -0.205% (inactive) |
| Cc1ccoc1C(=O)Nc1cccc(Oc2ccccc2)c1 | -1.61% (inactive) |
| CCOc1cc(/C=N/NC(=O)c2ccc(CSc3nncn3C)cc2)ccc1OCC(=O)N1CCOCC1 | -3.73% (inactive) |
| CC1CCCN(C(=O)Cn2c(=O)oc3ccccc32)C1 (stereo unspecified) | 0.481% (inactive) |
| COc1cccc2c(C)c(C(=O)O)[nH]c12 | -0.62% (inactive) |
| COc1ccccc1N1CCN(CC(=O)NCCc2ccc(S(N)(=O)=O)cc2)CC1 | 1.11% (inactive) |
| CCN(CC)c1ccc(NC(=O)CCc2nnc3ccc(N4CCCCC4)nn23)c(C)c1 | 0.659% (inactive) |
| COc1ccccc1CNC(=O)CNC(=O)c1cn(-c2ccccc2OC)c(=O)c2ccccc12 | -0.592% (inactive) |
| O=C(NNS(=O)(=O)c1ccc(F)cc1)c1cnccn1 | -2.25% (inactive) |
| CCOC(=O)N1CCN(S(=O)(=O)N2CCCC(C(=O)NCCCN3CCC(C)CC3)C2)CC1 (stereo unspecified) | -1.6% (inactive) |
| CN1/C(=c2/s/c(=C3/C(=O)N(c4ccccc4)NC3=Nc3ccccc3)n(C)c2=O)C(C)(C)c2ccccc21 | 0.46% (inactive) |
| CCCCCC(=O)Nc1ccc(-c2cn3cccnc3n2)cc1 | 177% (active) |
| CCOCCCN(C)C1CCN(C(=O)c2oc3ccccc3c2NC(=O)Cc2cccc([N+](=O)[O-])c2)CC1 | -0.742% (inactive) |
| Cc1ccc(NC(=O)C2CC2c2ccccc2)cc1 (stereo unspecified) | -0.307% (inactive) |
| COc1c(C)cc(C(=O)C2CCCN(S(=O)(=O)c3c(C)noc3C)C2)cc1C (stereo unspecified) | -2.46% (inactive) |
| CCn1nc(C(=O)Nc2ccc(N3CCOCC3)cc2)c2ccccc2c1=O | -1.35% (inactive) |
| Cc1nc(CN(C)C(=O)CC2C(=O)NCCN2Cc2ccc(F)cc2)cs1 (stereo unspecified) | -1.72% (inactive) |
| CCc1ccc(OCC(=O)OC(C)C(=O)NC2CC2)cc1 (stereo unspecified) | -0.543% (inactive) |
| Cc1ccccc1/[N+]([O-])=C/c1ccncc1 | -1.06% (inactive) |
| COc1ccc(CCNC(=O)c2nnc(CS(=O)(=O)c3ccccc3)o2)cc1OC | 1.25% (inactive) |
| Cn1cc(CCC(=O)N2CCCC(C(=O)c3ccc(C(C)(C)C)cc3)C2)cn1 (stereo unspecified) | -1.53% (inactive) |

| SMILES | inhibition |
| --- | --- |
| CC(C)c1cc(N=O)cc(C(C)C)c1O | -0.56% (inactive) |
| CCCCc1nnc(NC(=O)CSc2nc(N)cc(=O)[nH]2)s1 | 0.237% (inactive) |
| Cc1cc(-c2csc(N)n2)c(C)n1-c1ccccc1 | -2.46% (inactive) |
| CCOc1ccc(NC(=O)CC(Cc2ccc(Cl)cc2)C(=O)O)cc1 (stereo unspecified) | -0.804% (inactive) |
| Cc1ccn2c(c1)nc(=O)c1cc(S(=O)(=O)N3CCC(C)CC3)ccc12 | -0.295% (inactive) |
| CC(NCCc1ccc(S(N)(=O)=O)cc1)C(=O)NCc1ccccc1 (stereo unspecified) | -0.747% (inactive) |
| CCCc1nc2scc(-c3ccc(C)cc3)c2c(=O)n1N | -1.81% (inactive) |
| COc1ccc(-n2nc(C(=O)NCC(=O)N3CCC(C(N)=O)CC3)c3ccccc3c2=O)cc1OC | 0.6% (inactive) |
| Cc1cccc(C(=O)OCC(=O)NC(C)C2CC3CCC2C3)c1O (stereo unspecified) | 1.53% (inactive) |
| Cc1nc(-c2ccccc2)sc1-c1nnc(C2CC2)o1 | -0.361% (inactive) |
| COc1ccc(/C=N/N=C/c2c[nH]c(=O)c(C#N)c2Nc2ccccc2)cc1 | -5.96% (inactive) |
| CCOc1ccc(N(CC(=O)Nc2cccc(OC)c2)S(C)(=O)=O)cc1 | 0.31% (inactive) |
| CC(C)=CCCC1(C)C=Cc2c(ccc3c2[nH]c2cc(O)c(C)cc23)O1 (stereo unspecified) | 0.0711% (inactive) |
| Cc1sc2ncn(CC(=O)NCCN(C)C)c(=O)c2c1S(=O)(=O)N1CCC(C)CC1 | -1.98% (inactive) |
| CCCCn1c(N)c(N(CCOC)C(=O)c2oc3ccc(OC)cc3c2C)c(=O)[nH]c1=O | -1.98% (inactive) |
| FC(F)(F)c1cc(C(F)(F)F)c2ccc(N3CCN(c4ccccc4)CC3)nc2n1 | -0.0994% (inactive) |
| COC(=O)c1sc(C(F)(F)F)c(-c2ccccc2)c1S(=O)(=O)N(C)C | -1.85% (inactive) |
| Cc1nc(C)c2c(c1C(F)(F)F)-c1ccccc1C2(F)F | -1.33% (inactive) |
| Cc1onc(-c2c(F)cccc2Cl)c1C(=O)OCC(=O)N1C(C)CCCC1C (stereo unspecified) | -0.828% (inactive) |
| CC(C)(C)NC(=O)CN(C(=O)c1csnn1)c1ccccc1-c1ccccc1 | -2.13% (inactive) |
| CCN(C(=O)COC(=O)/C=C/c1nc2ccccc2s1)C1CCS(=O)(=O)C1 (stereo unspecified) | 0.0609% (inactive) |
| Cc1cccc(-n2nc3c(c2NC(=O)c2cc4ccccc4o2)CS(=O)(=O)C3)c1 | -2.7% (inactive) |
| O=C(OCC(=O)N1CCCCCC1)c1ccc(Br)c(S(=O)(=O)N2CCOCC2)c1 | 0.404% (inactive) |
| CN(C)C(=O)CCc1ccc2c3c([nH]c2c1)[C@]1(C)[C@@H](C(=O)N2CCCCC2)C[C@H](CC(=O)NCCC2=CCCCC2)C(=O)N1CC3 | -0.602% (inactive) |
